Source: PubChem (several laboratories)
In the library only some 5.7% were active in any assay of this set; here they are far more common.
Mdm2 MdmX PPI: inhibitors of human Mdm2/MdmX interaction; O15151+Q00987; SaOS-2 split-luciferase Mdm2/MdmX complementation, luminescence; inhibition, % at 8 µM; 330,000 compounds, 3% hits;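 active = inhibition of at least 50% at 8 µM in the primary screen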
Target sequence (O15151 whole entry, looked up): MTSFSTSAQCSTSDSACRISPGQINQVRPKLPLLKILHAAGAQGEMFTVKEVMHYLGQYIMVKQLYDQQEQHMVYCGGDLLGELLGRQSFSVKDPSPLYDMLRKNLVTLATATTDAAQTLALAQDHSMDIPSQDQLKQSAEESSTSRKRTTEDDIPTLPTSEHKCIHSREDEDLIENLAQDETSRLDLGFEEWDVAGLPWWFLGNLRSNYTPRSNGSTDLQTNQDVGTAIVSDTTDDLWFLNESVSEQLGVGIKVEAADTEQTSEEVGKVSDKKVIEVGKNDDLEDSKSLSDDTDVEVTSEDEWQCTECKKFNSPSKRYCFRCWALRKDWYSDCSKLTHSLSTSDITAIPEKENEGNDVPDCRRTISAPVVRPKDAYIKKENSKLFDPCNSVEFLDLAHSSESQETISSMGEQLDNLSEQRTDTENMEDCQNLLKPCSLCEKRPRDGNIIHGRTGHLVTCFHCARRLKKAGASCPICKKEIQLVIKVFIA
Target sequence (Q00987 whole entry, looked up): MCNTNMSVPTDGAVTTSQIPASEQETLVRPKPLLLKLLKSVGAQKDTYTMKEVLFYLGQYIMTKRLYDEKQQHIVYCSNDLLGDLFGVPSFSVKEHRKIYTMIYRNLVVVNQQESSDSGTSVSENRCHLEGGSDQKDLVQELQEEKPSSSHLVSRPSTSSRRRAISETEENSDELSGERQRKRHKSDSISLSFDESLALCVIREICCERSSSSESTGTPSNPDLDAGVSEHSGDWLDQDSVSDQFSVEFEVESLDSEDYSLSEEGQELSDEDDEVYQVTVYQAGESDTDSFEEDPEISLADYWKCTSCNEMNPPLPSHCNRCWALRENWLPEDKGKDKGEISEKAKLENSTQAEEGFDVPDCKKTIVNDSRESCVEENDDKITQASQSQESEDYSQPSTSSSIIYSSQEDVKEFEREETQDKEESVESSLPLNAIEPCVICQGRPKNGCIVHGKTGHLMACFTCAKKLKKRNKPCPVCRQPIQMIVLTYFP
CSC inhib: cancer stem cell inhibition; 300,000 compounds, 1.1% hits; inhibition, % at 7.5 µM; AID 2717; cancer stem cell-like cells viability, luminescence; in the data active = inhibition above about 75%; inconclusive = no clear call, values can overlap the other calls; tested in HMLE shEcad cells
Beta apoptosis: blocks beta cell apoptosis; INS-1E cytokine-induced death, ATP luminescence, 48 h; percent of positive-control rescue, neutral wells zero; protection from apoptosis, % (test concentration not listed); 300,000 compounds, 0.8% hits;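 active = Every replicate reaches about 75%, or at least half do and their mean reaches it too, limit read from the data; inconclusive = At least half of replicates reach the limit but their mean does not; inactive = Under half of replicates reach the limit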;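 note: higher means more ATP so stronger rescue from cytokine killing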
Calb FLC: affects C. albicans growth with fluconazole; AID 1979; C. albicans CaCi-2 (fluconazole-resistant clinical isolate) + fluconazole, Alamar Blue growth, 48 h; 300,000 compounds, 0.57% hits; growth inhibition, % (no concentration beside the values);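 active = growth inhibition above about 58% in most replicates, limit read from the data, passing the limit was not always enough; inconclusive = exactly half the replicates above a set limit; inactive = most replicates below a set limit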;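 note: all wells also contain fluconazole at 8 µg/ml as a sub-toxic cotreatment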
T cruzi inh: T. cruzi replication inhibition. T. cruzi beta-gal in NIH3T3, luminescence, 90 h. inhibition, % (no concentration beside the values). 300,000 compounds, 1.4% hits;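 active = mean inhibition across valid replicates above about 55%, limit read from the data; inconclusive = mean below that limit but half or more replicates reach it; inactive = mean below it, under half of replicates reach it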;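 note: signal also drops with host cell toxicity which is not excluded here; higher percent means less beta-gal luminescence so fewer parasites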
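Read-out: Parasite load inhibition, % | Test system: Mouse NIH/3T3 fibroblasts infected with β-gal-expressing T. cruzi Tulahuen C4 | Amount: 5,000 cells/well | Medium: DMEM, 2% fetal bovine serum | Signal: GalScreen β-gal luminescence, detergent lysis, 60 min | Timing: 3 h attach, ≥90 h co-culture | Also added: Tulahuen C4 trypomastigotes, 5000/well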
SKKanGAS inh: SKKanGAS growth inhibition; inhibition, % at 7.5 µM; S. pyogenes SKKanGAS, kanamycin growth, BacTiter-Glo, 6 h; AID 1662; 300,000 compounds, 1.3% hits;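 active = mean replicate score, as percent of positive control median, at least 50; inconclusive = mean below 50 but one replicate at or above 50; inactive = mean and every replicate below 50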;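 note: strain carries kanamycin resistance gene driven by streptokinase promoter and grows in 40 µg/ml kanamycin; loss of luminescence reflects streptokinase promoter inhibition or plain growth inhibition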
Each line names hits and unclear results; the compound was inactive in the other large screens.

CC(C)CCSc1nc(N)c(C#N)cc1C#N	T cruzi inh 66.8
O=C(O)/C=C/c1cn(-c2ccccc2)nc1-c1cccc([N+](=O)[O-])c1	Calb FLC inconclusive
COc1ccc(CN(C)S(=O)(=O)c2nnc(NC(=O)c3cccc(F)c3)s2)cc1OC	SKKanGAS inh 60.2
COc1cccc(NCc2cc(=O)oc3cc(C)c(O)cc23)c1	SKKanGAS inh 99.4
CCCOc1ccc(C(=O)Nc2ccc(S(=O)(=O)N3CCN(C)CC3)cc2)cc1	none (no result: Beta apoptosis)
COc1ccc(C(=O)c2cn(-c3cccc(Br)c3)nc2C(C)=O)cc1	none
COc1cccc2[nH]c3c(N4CC(C)CC(C)C4)ncnc3c12 (configuration not stated)	T cruzi inh 56.6 (no result: CSC inhib, Beta apoptosis)
CC(C)(C)NC(=O)Cn1c(-c2nonc2N)nc2ccccc21	none
COc1cccc(CNC(=O)c2ccccc2NC(=O)C2=C(C)OCCS2)c1	none
NC(=S)NN=C(Cc1ccccc1)Cc1ccccc1	T cruzi inh 60.1
O=C(N/N=C/c1ccc([N+](=O)[O-])cc1)c1ccc(COc2ccccc2-c2ccccc2)cc1	T cruzi inh 60.5
N#CC1=C(N)Oc2cc3ccccc3cc2C1c1cccnc1 (configuration not stated)	none
O=C(CCn1c(=O)oc2cc(Cl)ccc21)Nc1ccc(O)cc1	none
NC(=O)Cn1c(S(=O)(=O)Cc2ccccc2)nc2ccccc21	none
CCCCOc1ccc(C(O)C(CN2CCCCC2)c2ccccc2)cc1 (configuration not stated)	none (no result: CSC inhib)
C=CCc1cccc(CNc2nc3ccccc3n2CCC)c1O	CSC inhib 102.2
CC(C)(C)Nc1nc(NN)nc(NC(C)(C)C)n1	T cruzi inh inconclusive, SKKanGAS inh 87
CCOc1ccc(-n2cc(-c3ccccc3)c3c(=S)nc[nH]c32)cc1	SKKanGAS inh 77
CCOc1ccc2oc(C(=O)NNC(=O)c3ccccc3O)c(C)c2c1	SKKanGAS inh 68.8 (no result: CSC inhib)
COC(=O)c1cccc(NS(=O)(=O)c2cccs2)c1C	none (no result: Mdm2 MdmX PPI)
O=C(Nc1ccc(N2CCN(C(=O)c3cccs3)CC2)cc1)c1ccco1	none
COc1ccccc1C(CC(=O)Nc1ccc(C)c(C)c1)c1ccc(OC(C)C)cc1 (configuration not stated)	none (no result: CSC inhib)
O=C(Nc1cccc(Cl)c1N1CCCC1)c1cccc(-c2cc3ccccc3oc2=O)c1	CSC inhib 84
CCOC(=O)c1cc(CC)sc1NC(=O)c1ccc(N2C(=O)CCC2=O)cc1	SKKanGAS inh 55.0
Cc1cccc2cc(-c3ccccc3)c(-c3ccccc3)c[n+]12	Beta apoptosis 99 (no result: Mdm2 MdmX PPI)
COc1ccc(CCNc2ccc(C(=O)O)cc2[N+](=O)[O-])cc1OC	none
CCn1c(=O)c(C(=O)NNC(=O)c2ccccc2F)c(O)c2ccccc21	SKKanGAS inh 89.7
COc1ccc(CN(Cc2cccnc2)S(=O)(=O)c2ccc(-n3cnnn3)c(C)c2)cc1OC	T cruzi inh 78
Fc1ccc(CN(Cc2ccccc2)C(c2cccs2)c2nnnn2C2CCCCC2)cc1 (configuration not stated)	Beta apoptosis 94, T cruzi inh inconclusive
COC(=O)[C@]1(CC(C)C)N[C@H](c2ccc(-c3cccc(Cl)c3)cc2)[C@@H]2C(=O)N(C)C(=O)[C@@H]21	none
COc1ccccc1/C=C/CN1CCC(n2nccc2NC(=O)C2CC2)CC1	none
CSc1ccc(S(=O)(=O)NCC(=O)OCC(=O)N2CCCC2=O)cc1[N+](=O)[O-]	SKKanGAS inh 67.5
Cc1c(C(=O)Nc2ccc(C(F)(F)F)cc2)sc2ncn(CC(=O)N3CCN(c4ccccn4)CC3)c(=O)c12	none (no result: Beta apoptosis)
O=[N+]([O-])c1cccc(-c2cc3cccc[n+]3cc2-c2cccc([N+](=O)[O-])c2)c1	none
CCNc1cc(Nc2c(C)n(C)n(-c3ccccc3)c2=O)c([N+](=O)[O-])c2nonc12	none
COc1ccc(/C=N/NC(=O)c2ccc(COc3cccc4cccnc34)cc2)cc1O	none
c1ccc(-c2ccc(C3=Nn4c(nnc4-c4cccs4)SC3)cc2)cc1	SKKanGAS inh 51.0 (no result: Beta apoptosis)
CC(=O)Nc1ccc(S(=O)(=O)NC(C)C(=O)NCC(c2ccco2)N(C)C)cc1 (configuration not stated)	none (no result: CSC inhib, Beta apoptosis, Calb FLC, T cruzi inh, SKKanGAS inh)
CCOC(=O)CC[C@H](NC(=O)Cn1cnc2c(SC)nc(N)nc21)C(=O)OCC	none (no result: CSC inhib, Calb FLC, T cruzi inh, SKKanGAS inh)
CCCCCCCCCC(=O)NNC(=O)c1c(O)c2ccccc2n(CC)c1=O	Calb FLC 113
CC(=O)NNS(=O)(=O)c1scc(S(=O)(=O)c2ccc(Cl)cc2)c1C	none
Cc1cc(C(C)(C)C)cc(C)c1COC(=O)c1cccnc1	SKKanGAS inh 64
